For one test, the system named is Pf parasites. The test is described as follows: Minimum inoculum resistance. It counts as cell-based, Plasmodium falciparum. An outline of the steps:
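Pf cultures were selected at constant pressure of 3 × IC50 in two groups. The lower-inoculum group used 24 wells. The higher group started at 2 × 10^7 parasites in triplicate, covering 2 × 10^7 to 6 × 10^7. Wells were monitored for day of recrudescence. MIR = total inoculum divided by the number of recrudescent wells. A DHODH inhibitor served as positive control. Resistant clones were whole-genome sequenced.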

For test [1], the system named is Dd2. The settings on record: read-out: Dd2 IC50; cited from earlier work.
The test system of the next test is NF54. Briefly: 72 h [3H]hypoxanthine incorporation assay, NF54. It counts as cell-based. The settings on record: Plasmodium falciparum. A digest of the protocol:
(§1)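 Asexual Pf strains were tested in a modified [3H]-hypoxanthine incorporation assay. Drug-resistant laboratory strains were compared with the drug-sensitive NF54 strain. IC50s came from linear interpolation.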

For test [2], the system named is Dd2. The test is described as follows: 72 h [3H]hypoxanthine incorporation assay, Dd2. The conditions noted are these: Plasmodium falciparum. It counts as cell-based.
In another test the test system is K1. The test is described as follows: 72 h [3H]hypoxanthine incorporation assay, K1. It counts as cell-based. The conditions noted are these: Plasmodium falciparum. An outline of the steps: as §1
The next test has as its system 7G8. Briefly: 72 h [3H]hypoxanthine incorporation assay, 7G8. It counts as cell-based. The settings on record: Plasmodium falciparum. An outline of the steps: as §1
The subject of another test is TM90C2b. Briefly: 72 h [3H]hypoxanthine incorporation assay, TM90C2b. It counts as cell-based. The conditions noted are these: Plasmodium falciparum. A digest of the protocol:
as §1

The test system of another test is Cam3.I. Briefly: 72 h [3H]hypoxanthine incorporation assay, Cam3.I. It counts as cell-based. The conditions noted are these: Plasmodium falciparum. An outline of the steps:
as §1

Read-outs that look alike come from different tables or passages of the source.

For the molecule `Cc1cc(Nc2ccc(S(F)(F)(F)(F)F)cc2)n2nc(C(C)(F)F)nc2n1` [DSM265], in the test on Pf parasites (selection pressure 3 × IC50, parasites), the “minimum inoculum resistance (MIR)” value is given as 2 × 10^7. Moreover, the day of recrudescence entry in the test with Pf parasites (starting inoculum 2 × 10^5 parasites, 24 replicates) was “never recrudesced”; in the test with Pf parasites (starting inoculum 2 × 10^7 parasites, triplicate), 25 days.

As to `O=C(NC1Cc2ccccc2C1)c1nccnc1NC(=O)N1CCCCC1` [N-(2,3-dihydro-1H-inden-2-yl)-3-(piperidine-1-carboxamido)pyrazine-2-carboxamide], the IC50 with Dd2 [1] was 63 nM.

Regarding `C[C@H]1[C@H](OC(=O)CCC(=O)O)O[C@@H]2O[C@@]3(C)CC[C@H]4[C@H](C)CC[C@@H]1[C@@]24OO3` [artesunate], the IC50 in the test on NF54 was 4 nM; with Dd2 [2], 6 nM; in the test with K1 it was 2 nM; with 7G8, 2 nM; in the test with TM90C2b, 5 nM; in the test on Cam3.I, 11 nM.

With `CCN(CC)CCCC(C)Nc1ccnc2cc(Cl)ccc12` (stereo not shown) [chloroquine], the IC50 in the test with NF54 came out at 8 nM; with Dd2 [2], 157 nM; in the test with K1 it was 202 nM; in the test with 7G8, 79 nM; with TM90C2b it was 135 nM; with Cam3.I, 180 nM.

What is called IC50 is the concentration that gives 50% inhibition.
